Measured values pooled from the literature.
Each line is one published result; the experiments were not run side by side.
Method: competition with immobilised ligand
RPS6KA4 C-terminal kinase domain: Ribosomal protein S6 kinase alpha-4, C-terminal kinase domain (RPS6KA4, Homo sapiens, UniProt O75676)
RPS6KA4 N-terminal kinase domain: Ribosomal protein S6 kinase alpha-4, N-terminal kinase domain (RPS6KA4, Homo sapiens, UniProt O75676)

`CN(c1nccc(-c2cnn3ncccc23)n1)C1CC1` has a remaining binding of 100% (RPS6KA4 C-terminal kinase domain; binding; 1 µM).
With `O=C(Nc1c[nH]nc1C(=O)NC1CCNCC1)c1cc(F)cc(F)c1` the remaining binding was 100% (RPS6KA4 N-terminal kinase domain; binding; 1 µM).
`COc1ccc2c(c1)O[C@@H](c1ccc(OC)c(OC)c1)C[C@H]2NC(=O)C1(c2ccc3c(c2)OC(F)(F)O3)CC1` gave a remaining binding of 81% (RPS6KA4 C-terminal kinase domain; cell-free assay; 1 µM).
`O=C(c1ccc(Nc2nccc(-c3cc4ccccc4s3)n2)cc1)N1CCC(N2CCCC2)CC1` has a remaining binding of 14% (RPS6KA4 C-terminal kinase domain; binding; 1 µM).
With `CN(C)c1nccc(-c2cnc3ncccn23)n1` the remaining binding was 62% (RPS6KA4 C-terminal kinase domain; binding; 1 µM).
The remaining binding of `CNC(=O)[C@@H]1CC[C@@H](n2c(-c3ccc4cnccc4c3)nc3ccc(C(=O)NCc4cccc(C(N)=O)c4)cc32)C1` is reported as 99% (RPS6KA4 C-terminal kinase domain; binding; 1 µM).
`C[C@@]1(Cc2ccc(C#N)cc2)C(=O)N(c2cc(Cl)cc(Cl)c2)c2ncc(C(=O)NC3(c4nc(C5CCC5)no4)CC3)n21` gave a remaining binding of 100% (RPS6KA4 C-terminal kinase domain; cell-free assay; 1 µM).
The remaining binding of `F[C@@H]1CCN(c2nccc(-c3cnn4ncccc34)n2)C1` is reported as 92% (RPS6KA4 C-terminal kinase domain; binding; 1 µM).
For `Cc1c(C(=O)O)cc(-c2ccc(C3CCNCC3)cc2)c2ccc(-c3ccc(C(F)(F)F)cc3)cc12`, the remaining binding was 88% (RPS6KA4 N-terminal kinase domain; binding; 1 µM).
With `COc1cnc(Nc2cccc(S(N)(=O)=O)c2)nc1N1CCN(c2ccccc2)C(=O)C1` the remaining binding was 100% (RPS6KA4 C-terminal kinase domain; binding; 1 µM).
`O=C(NCCCN1CCOCC1)c1ccc(Nc2ncc(Cl)c(-c3ccc(Cl)s3)n2)cc1` gave a remaining binding of 26% (RPS6KA4 C-terminal kinase domain; binding; 1 µM).
With `C[C@H]1CCN(c2nccc(-c3cnn4ncccc34)n2)C1` the remaining binding was 56% (RPS6KA4 C-terminal kinase domain; binding; 1 µM).
`O=C(c1ccc(Nc2ncc(Cl)c(-c3cc4ccccc4s3)n2)cc1)N1CCC(N2CCCC2)CC1` has a remaining binding of 13% (RPS6KA4 C-terminal kinase domain; binding; 1 µM).
The remaining binding of `O=S(=O)(NC1CCC(c2cc(F)ccc2F)(S(=O)(=O)c2ccc(Cl)cc2)CC1)C(F)(F)F` (stereo not shown) is reported as 100% (RPS6KA4 N-terminal kinase domain; cell-free assay; 1 µM).
`Cc1cnc(Nc2ccc(C(=O)N3CCC(N4CCCC4)CC3)cc2)nc1-c1cc2ccccc2s1` gave a remaining binding of 3.8% (RPS6KA4 C-terminal kinase domain; binding; 1 µM).
The remaining binding of `CN(CCCC(F)(F)F)c1nccc(-c2cnn3ncccc23)n1` is reported as 100% (RPS6KA4 C-terminal kinase domain; binding; 1 µM).
`COc1ncc2cc3ccccc3nc2c1C#N` has a remaining binding of 94% (RPS6KA4 N-terminal kinase domain; cell-free assay; 5 µM).
With `O=C(NCC1CCOCC1)c1n[nH]cc1NC(=O)c1c(F)cccc1F` the remaining binding was 95% (RPS6KA4 N-terminal kinase domain; binding; 1 µM).
For `FC(F)(F)Oc1cccc(-c2cnc3ccc(-c4ccncc4)nn23)c1`, the remaining binding was 97% (RPS6KA4 N-terminal kinase domain; binding; 5 µM).
The remaining binding of `CCN1CCN(Cc2ccc(C(=O)Nc3ccc(C)c(Oc4ccc5c(c4)CC(=O)N5)c3)cc2C(F)(F)F)CC1` is reported as 100% (RPS6KA4 N-terminal kinase domain; binding; 1 µM).
`Cc1cnn2ncc(-c3ccnc(N(C)C)n3)c2c1` gave a remaining binding of 97% (RPS6KA4 N-terminal kinase domain; binding; 1 µM).
`O=C(NCCCN1CCOCC1)c1ccc(Nc2nccc(-c3cc4ccccc4s3)n2)cc1` has a remaining binding of 100% (RPS6KA4 N-terminal kinase domain; binding; 1 µM).
For `CN(C)c1ncc(F)c(-c2cnn3ncccc23)n1`, the remaining binding was 89% (RPS6KA4 N-terminal kinase domain; binding; 1 µM).
`C[C@@H](c1ccc(-n2cnc3c(N)ncnc32)cc1)N1CCc2nn(C)c(Cc3ccccc3)c2C1=O` gave a remaining binding of 84% (RPS6KA4 C-terminal kinase domain; binding; 0.1 µM).
The remaining binding of `Nc1ncc2c(n1)-c1c([nH]c3ccc(C#CC4CC4)cc13)CCCC2` is reported as 88% (RPS6KA4 N-terminal kinase domain; binding; 1 µM).
The remaining binding of `CNCc1ccccc1-c1csc([C@@H](C)Nc2nc(C)nc3cc(OC)c(OC)cc23)c1` is reported as 100% (RPS6KA4 N-terminal kinase domain; cell-free assay; 1 µM).
`c1cncc(-c2cccc(Nc3nccc(NC4CCCCC4)n3)c2)c1` has a remaining binding of 78% (RPS6KA4 N-terminal kinase domain; binding; 10 µM).
With `c1cnn2ncc(-c3ccnc(N4CCC45COC5)n3)c2c1` the remaining binding was 55% (RPS6KA4 C-terminal kinase domain; binding; 1 µM).
With `Cc1noc([C@H]2C[C@@H](c3ccc(C(F)(F)F)cc3)CN(C(=O)N3CCS(=O)(=O)C3)C2)n1` the remaining binding was 100% (RPS6KA4 N-terminal kinase domain; cell-free assay; 1 µM).
For `COc1cnc(Nc2cccc(S(N)(=O)=O)c2)nc1N1CCN(c2ccccc2)CC1`, the remaining binding was 94% (RPS6KA4 N-terminal kinase domain; binding; 1 µM).
With `CO[C@@H](C)c1c(Nc2ccc([C@H](N(C)C(=O)C3CCS(=O)(=O)CC3)C(F)(F)F)cc2)cnc2cc(Cl)nn12` the remaining binding was 86% (RPS6KA4 N-terminal kinase domain; cell-free assay; 1 µM).
`C=CC(=O)N1CCC(C(=O)NCC(=O)N2CCN(c3nc(-c4cnc(N)nc4C(F)F)nc(N4CCOCC4)n3)CC2)CC1` gave a remaining binding of 100% (RPS6KA4 C-terminal kinase domain; binding; 1 µM).
`CN(C(=O)c1ccccc1)c1cc(N(C)c2ccc3c(c2)CCc2ccc(C(=O)NCCN4CCOCC4)cc2C3=O)ccc1F` has a remaining binding of 59% (RPS6KA4 N-terminal kinase domain; cell-free assay; 1 µM).
With `O=C(c1ccc(Nc2ncc(Cl)c(-c3ccc(Cl)s3)n2)cc1)N1CCC(N2CCCC2)CC1` the remaining binding was 18% (RPS6KA4 C-terminal kinase domain; binding; 1 µM).
